Data on 21 compounds can be found in ChEMBL document CHEMBL1130158, “Alkyl-substituted amino acid amides and analogous di- and triamines: new non-peptide G protein activators” (J Med Chem, 1997).

For assay [1], the system named is HL-60. Nature of the assay: Efficacy expressed as maximal stimulation of GTP hydrolysis in HL-60 membranes at a concentration 7.5 uM. The assay is classed as functional, Homo sapiens. The gist of the method: (§1)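 HL-60 cells grown in suspension, differentiated toward neutrophil-like cells with dibutyryl-cAMP (0.2 mM) for 48 h; membranes prepared and steady-state GTP hydrolysis measured with [γ-32P]GTP over increasing compound concentrations. Triplicate determinations, at least three independent experiments. Efficacy = maximal stimulation above basal activity, at the concentration giving maximal stimulation; pEC50 = -log half-maximal concentration, means ± SD.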

Assay [2] relates to HL-60. Briefly: -log of the half-maximal concentration for stimulation of GTPase in HL-60 membrane. The assay is classed as functional. The following applies: Homo sapiens. The gist of the method:
as §1

For assay [3], the system named is HL-60. Briefly: Efficacy expressed as maximal stimulation of GTP hydrolysis in HL-60 membranes at a concentration 3 uM. The assay is classed as functional, Homo sapiens. The gist of the method: as §1
In assay [4] the test system is HL-60. Nature of the assay: Efficacy expressed as maximal stimulation of GTP hydrolysis in HL-60 membranes at a concentration 30 uM. The assay is classed as functional, Homo sapiens. The gist of the method: as §1
Assay [5] relates to HL-60. Nature of the assay: -log of the half-maximal concentration for stimulation of GTPase in HL-60 membrane (sensitive to PTX). The assay is classed as functional. The following applies: Homo sapiens. The gist of the method:
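Differentiated HL-60 cells (dibutyryl-cAMP 0.2 mM, 48 h) incubated overnight with pertussis toxin (200 ng/mL) or left untreated; membranes prepared and steady-state [γ-32P]GTP hydrolysis measured across increasing concentrations. PTX sensitivity judged by comparing treated with control membranes. Triplicates; pEC50 = -log half-maximal concentration, mean ± SD.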

Assay [6] concerns HL-60. Nature of the assay: Efficacy expressed as maximal stimulation of GTP hydrolysis in HL-60 membranes at a concentration 5 uM. The assay is classed as functional, Homo sapiens. The gist of the method: as §1
Assay [7] relates to HL-60. Nature of the assay: Efficacy expressed as maximal stimulation of GTP hydrolysis in HL-60 membranes at a concentration 10 uM. The assay is classed as functional, Homo sapiens. The gist of the method:
as §1

Assay [8] deals with HL-60. Briefly: Efficacy expressed as maximal stimulation of GTP hydrolysis in HL-60 membranes at a concentration 2 uM. The assay is classed as functional, Homo sapiens. The gist of the method:
as §1

Assay [9] has as its system HL-60. Briefly: Efficacy expressed as maximal stimulation of GTP hydrolysis in HL-60 membranes at a concentration 20 uM. The assay is classed as functional, Homo sapiens. The gist of the method:
as §1

The test system of assay [10] is HL-60. Nature of the assay: Efficacy expressed as maximal stimulation of GTP hydrolysis in HL-60 membranes at a concentration 0.75 uM. The assay is classed as functional, Homo sapiens. The gist of the method:
as §1

Assay [11] has as its target Histamine H1 receptor (Cavia porcellus) (UniProt P31389). Nature of the assay: Histamine activity against H1 receptor of guinea pig ileum. The assay is classed as tissue-based.
Assay [12] deals with HL-60. Briefly: Efficacy expressed as maximal stimulation of GTP hydrolysis in HL-60 membranes at a concentration 300 uM. The assay is classed as functional, Homo sapiens. The gist of the method: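 Steady-state GTP hydrolysis of the membranes was measured over increasing compound concentrations in triplicate, across at least three independent experiments. Efficacy is the maximal stimulation above basal activity, with the concentration giving that maximum reported.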

The target of assay [13] is Histamine H2 receptor (Cavia porcellus) (UniProt P47747). Briefly: Histamine activity against Histamine H2 receptor of guinea pig atrium. The assay is classed as tissue-based. The following applies: Cardiac atrium.
Chain of Histamine H2 receptor (Cavia porcellus) (P47747 whole entry): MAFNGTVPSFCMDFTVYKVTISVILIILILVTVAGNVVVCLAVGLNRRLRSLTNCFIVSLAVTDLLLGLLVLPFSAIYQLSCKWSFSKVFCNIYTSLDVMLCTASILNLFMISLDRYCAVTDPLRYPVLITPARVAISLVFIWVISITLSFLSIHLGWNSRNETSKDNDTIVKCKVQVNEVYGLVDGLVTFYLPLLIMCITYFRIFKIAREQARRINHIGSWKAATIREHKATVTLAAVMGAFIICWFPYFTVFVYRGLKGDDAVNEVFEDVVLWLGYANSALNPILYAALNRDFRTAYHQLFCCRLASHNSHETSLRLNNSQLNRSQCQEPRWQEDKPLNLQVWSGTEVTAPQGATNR
For assay [14], the target named is Histamine H3 receptor (Cavia porcellus) (UniProt Q9JI35). Briefly: Histamine activity against Histamine H3 receptor of guinea pig ileum. The assay is classed as tissue-based.
Chain of Histamine H3 receptor (Cavia porcellus) (Q9JI35 whole entry): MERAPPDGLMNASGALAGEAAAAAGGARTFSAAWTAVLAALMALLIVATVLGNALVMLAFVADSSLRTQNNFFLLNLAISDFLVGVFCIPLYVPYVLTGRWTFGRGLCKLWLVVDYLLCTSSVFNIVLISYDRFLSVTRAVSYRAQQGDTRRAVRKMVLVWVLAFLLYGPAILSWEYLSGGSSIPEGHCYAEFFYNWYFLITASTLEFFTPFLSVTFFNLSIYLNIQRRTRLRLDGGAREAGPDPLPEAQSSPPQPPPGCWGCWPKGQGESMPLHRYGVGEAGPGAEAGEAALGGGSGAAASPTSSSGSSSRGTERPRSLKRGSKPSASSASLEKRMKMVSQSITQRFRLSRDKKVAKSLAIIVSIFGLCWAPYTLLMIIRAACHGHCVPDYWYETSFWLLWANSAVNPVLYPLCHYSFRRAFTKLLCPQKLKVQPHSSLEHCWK
In assay [15] the target is Histamine H1 receptor (Cavia porcellus) (UniProt P31389). Nature of the assay: Histamine activity against Histamine H1 receptor of guinea pig ileum. The assay is classed as tissue-based.
Chain of Histamine H1 receptor (Cavia porcellus) (P31389 whole entry): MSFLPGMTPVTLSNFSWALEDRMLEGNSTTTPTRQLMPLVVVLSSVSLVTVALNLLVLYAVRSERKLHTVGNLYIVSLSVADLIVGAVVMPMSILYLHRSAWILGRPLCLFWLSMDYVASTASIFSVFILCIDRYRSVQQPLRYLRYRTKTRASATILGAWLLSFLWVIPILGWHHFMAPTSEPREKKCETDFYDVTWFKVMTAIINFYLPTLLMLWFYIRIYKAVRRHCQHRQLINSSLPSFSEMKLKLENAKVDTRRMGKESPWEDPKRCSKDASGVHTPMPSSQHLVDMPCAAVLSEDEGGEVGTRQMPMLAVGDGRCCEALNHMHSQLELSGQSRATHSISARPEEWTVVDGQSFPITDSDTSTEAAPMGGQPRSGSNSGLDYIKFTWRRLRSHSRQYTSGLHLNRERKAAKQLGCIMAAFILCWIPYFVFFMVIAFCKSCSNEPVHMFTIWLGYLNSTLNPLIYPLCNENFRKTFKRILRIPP
The target in assay [16] is Muscarinic acetylcholine receptor M3 (Cavia porcellus) (UniProt Q8VH26). Briefly: Affinity towards Muscarinic acetylcholine receptor M3 in guinea pig ileum. The assay is classed as tissue-based.
Chain of Muscarinic acetylcholine receptor M3 (Cavia porcellus) (Q8VH26 1-587): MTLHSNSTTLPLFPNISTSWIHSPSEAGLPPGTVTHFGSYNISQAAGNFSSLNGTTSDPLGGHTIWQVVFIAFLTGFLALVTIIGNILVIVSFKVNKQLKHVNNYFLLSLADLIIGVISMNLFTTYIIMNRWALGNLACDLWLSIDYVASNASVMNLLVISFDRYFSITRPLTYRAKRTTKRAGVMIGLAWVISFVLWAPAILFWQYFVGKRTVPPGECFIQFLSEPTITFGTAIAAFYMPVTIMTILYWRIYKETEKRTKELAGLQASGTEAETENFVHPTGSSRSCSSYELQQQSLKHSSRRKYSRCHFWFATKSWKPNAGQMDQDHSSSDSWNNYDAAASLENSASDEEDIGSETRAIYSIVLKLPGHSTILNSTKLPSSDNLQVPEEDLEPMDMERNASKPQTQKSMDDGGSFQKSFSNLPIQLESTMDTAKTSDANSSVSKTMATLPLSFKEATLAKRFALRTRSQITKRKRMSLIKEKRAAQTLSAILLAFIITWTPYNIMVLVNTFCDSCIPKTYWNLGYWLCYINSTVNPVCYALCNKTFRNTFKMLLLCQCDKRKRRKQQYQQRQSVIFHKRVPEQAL

SMILES strings stand for the structures.

`CCCCCCCCCCCCNC(=O)[C@@H](N)CCCN=C(N)N` showed an Efficacy in the assay with HL-60 [1] of 92%. This compound also gave a half-maximal effective concentration (EC50) in the assay on HL-60 [2] of 794 nM.

As for `CCCCCCCCCCCCNCC(N)CCN` (stereo unspecified), in the assay on HL-60 [2], it took 631 nM to reach a half-maximal effect (EC50). The compound also registered an Efficacy with HL-60 [3] of 128%.

`CCCCCCCCCCCCNCCN=C(N)N`: the Efficacy with HL-60 [1] was 128%. This compound gave an EC50 in the assay on HL-60 [2] of 1000 nM.

The compound `CCCCCCCCCCCCNC(=O)[C@@H](N)CCC(N)=O` showed an EC50 in the assay on HL-60 [2] of 7940 nM. The same compound came in with an Efficacy with HL-60 [4] of 110%.

For the compound `CCCCCCCCCCCCNC(=O)[C@H](N)CCCCN`, the EC50 in the assay on HL-60 [5] was 794 nM. In the assay with HL-60 [6], the Efficacy turned out to be 108%.

In turn, `CCCCCCCCCCCCNCCN` showed an EC50 in the assay on HL-60 [2] of 1000 nM. Also, the Efficacy in the assay with HL-60 [6] stood at 92%.

As for `CCCCCCCCCCCCNC(=O)C(N)CN` (stereo unspecified), the Efficacy in the assay on HL-60 [7] amounted to 131%. This compound also showed an EC50 in the assay with HL-60 [2] of 2510 nM.

For `CCCCCCCCCCCCNCC(N)CCCCN` (stereo unspecified), the EC50 with HL-60 [5] was 501 nM. The compound further displayed an Efficacy in the assay with HL-60 [8] of 120%.

Compound `CCCCCCCCCCCCNC(=O)CN` gave an EC50 in the assay on HL-60 [2] of 3980 nM. The compound also returned an Efficacy in the assay with HL-60 [9] of 100%.

For the compound `CC[C@H](C)[C@H](N)C(=O)N[C@@H](CC(N)=O)C(=O)N[C@@H](CC(C)C)C(=O)N[C@@H](CCCCN)C(=O)N[C@@H](C)C(=O)N[C@@H](CC(C)C)C(=O)N[C@@H](C)C(=O)N[C@@H](C)C(=O)N[C@@H](CC(C)C)C(=O)N[C@@H](C)C(=O)N[C@@H](CCCCN)C(=O)N[C@@H](CCCCN)C(=O)N[C@H](C(=O)N[C@@H](CC(C)C)C(N)=O)[C@@H](C)CC`, the Efficacy with HL-60 [7] is recorded as 100%. Further, the response in the assay with HL-60 [5] was half-maximal at 3160 nM (EC50).

For `CCCCCCCCCCCCCCCCNC(=O)[C@@H](N)CCCCN` [LYCETAMINE], the response in the assay with HL-60 [5] was half-maximal at 501 nM (EC50). In the assay with HL-60 [8], the Efficacy was 90%.

With `CCCCCCCCCCCCCCNC(=O)[C@@H](N)CCCCN`, the Efficacy with HL-60 [3] was 100%. The compound also showed an EC50 with HL-60 [5] of 501 nM.

In turn, `CCCCCCCCCCCCNC(=O)CNC(=O)CN` gave an EC50 in the assay on HL-60 [2] of 5010 nM. This compound also displayed an Efficacy in the assay on HL-60 [4] of 120%.

In the case of `CCCCCCCCCCCCNC(=O)C(N)CCN` (stereo unspecified), the Efficacy in the assay with HL-60 [7] is on record as 105%. The compound further showed an EC50 in the assay with HL-60 [2] of 1260 nM.

As to `CCCCCCCCCCCCNC(=O)[C@@H](N)CCCCN` [N-DODECYL LYSINE AMIDE], in the assay on HL-60 [5], the EC50 is 794 nM. This compound showed an Efficacy with HL-60 [6] of 116%.

`CCCCCCCCCCCCCCNCC(N)CCCCN` (stereo unspecified) came in with an Efficacy in the assay with HL-60 [10] of 117%. In the assay with HL-60 [5], this compound showed an EC50 of 251 nM.

`CCCCCCCCCCCCNC(=O)[C@@H](N)Cc1c[nH]cn1` gave a 50% effective concentration (EC50) in the assay with HL-60 [2] of 3160 nM. In addition, the Efficacy with HL-60 [9] is recorded as 125%.

As to `CCCCCCCCCCCCNC(=O)C(N)CCCN` (stereo unspecified), in the assay on HL-60 [7], the Efficacy is 117%. The compound further showed an EC50 in the assay on HL-60 [2] of 2510 nM. In [11], the -Log K is 5.3.

For `CCCCCCCCCCCCNC(=O)[C@@H](N)CCC/N=C(\N)N[N+](=O)[O-]`, the Efficacy in the assay with HL-60 [12] is reported as 156%.

In the assay with HL-60 [10], `CCCCCCCCCCCCCCCCNCC(N)CCCCN` (stereo unspecified) yielded an Efficacy of 84%. Besides, the EC50 with HL-60 [5] was 251 nM.

In the assay with HL-60 [2], `CCCCCCCCCCCCNCC(N)CCCN` (stereo unspecified) showed a concentration for a half-maximal effect (EC50) of 1000 nM. Further, the -Log K in [13] is 4.1; in [14], < 6; in assay [15] it was 5.4; in assay [16] it was 5.2. In addition, the Efficacy with HL-60 [6] came to 126%.

The EC50 is the concentration that produces a half-maximal response.
